Experimental data published in PubChem BioAssay.
Calls of active or inactive are those of the source.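 How the source made its calls, unless noted: active means Her2 level under about 52% in both replicate screens, with viability over 70% of control (limit read from the data); inconclusive means Her2 under the limit in one screen only, or viability under 70%; inactive means Her2 level above the set limit.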

Legend:
[1] = reducers of endogenous Her2 protein level, primary screen, SKBR3 breast tumor cells, AlphaScreen, ATP viability (AID 461); conditions: 18-24 h, measured here: SKBR3 viability, ATP luminescence, at 10 µM;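 on Her2 level: lower value means less Her2 protein in the cells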;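 on viability: percent of carrier control wells set as 100% viability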
[2] = biological target: Receptor tyrosine-protein kinase erbB-2 (Homo sapiens) (UniProt P04626); assay: as above; conditions: 18-24 h, at 10 µM, stronger effect = lower value
[3] = SK-BR-3 cell growth inhibitors, pilot screen, 24 h, human (AID 572;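 active means viability at or below 10% of carrier control in both of two separate runs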;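 further: compound exposure lasted between 18 and 24 h rather than exactly 24 h; 100% = carrier-treated control wells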); conditions: SK-BR-3 viability, CellTiter-Glo luminescence, at 10 µM, stronger effect = lower value
[4] = HUVEC growth inhibition – cell-based, human, primary screen (AID 575;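 active means viability at or below 30% in both replicate assays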;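 further: 100% = median of untreated cell wells with 0.1% DMSO on each plate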); conditions: HUVEC proliferation, CellTiter-Glo luminescence, 72 h; at 10 µM; stronger effect = lower value
Summary of the method: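 Assay system: primary human umbilical vein endothelial cells / Buffer or medium: endothelial basal medium with 2% FBS plus growth supplements / Compound dosing: one dose, 10 µM final, 0.1% DMSO / Timing: 72 h treatment at 37 °C / Signal: CTG luminescence / Benchmarks: 32 DMSO-only cell-control wells (high), 32 MePR drug-control wells (low) per plate / Plate: collagen-coated 384-well format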

[5] = growth inhibitors of H69AR lung tumor, primary screen, human, duplicate replicates (AID 580;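 active means viability at or under a set limit in both replicates, limit being median viability minus 3 SD, cut at about 48% in these data, passing the limit was not always enough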;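 further: 100% = mean luminescence of untreated wells and 0% = no signal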); conditions: H69AR lung tumor cells viability, ATP luminescence, 72 h; at 10 µM; stronger effect = lower value
[6] = reversal of MRP1-mediated doxorubicin resistance, pilot screen, H69AR cells, doxorubicin co-treatment (AID 601;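 active means viability loss from added drug above about 55%, and viability with drug at most 40%, in both replicates, limit read from the data, passing the limit was not always enough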); conditions: CellTiter-Glo, 72 h, at 10 µM; for differential viability (reversal): stronger effect = higher value
[7] = 384-well plate pilot, post-Golgi transport modulator project, inhibition of yeast transport mutant growth (AID 636; in the data active means inhibition above about 31%); conditions: absorbance 615 nm, about 18 h, stronger effect = higher value
[8] = growth suppression of yeast trafficking mutant, preliminary HTS, modulators of trafficking downstream of Golgi apparatus project, 1536-format plate, OD 615 nm (AID 637; in the data active means inhibition above about 30%); conditions: yeast transport mutant growth, absorbance 615 nm, 18 h; stronger effect = higher value
[9] = H69AR cells + 2 uM doxorubicin, measured here: viability with 2 uM doxorubicin, stronger effect = lower value
[10] = H69AR cells, compound alone cytotoxicity

Sequence of Receptor tyrosine-protein kinase erbB-2 (Homo sapiens) (P04626 whole entry, looked up): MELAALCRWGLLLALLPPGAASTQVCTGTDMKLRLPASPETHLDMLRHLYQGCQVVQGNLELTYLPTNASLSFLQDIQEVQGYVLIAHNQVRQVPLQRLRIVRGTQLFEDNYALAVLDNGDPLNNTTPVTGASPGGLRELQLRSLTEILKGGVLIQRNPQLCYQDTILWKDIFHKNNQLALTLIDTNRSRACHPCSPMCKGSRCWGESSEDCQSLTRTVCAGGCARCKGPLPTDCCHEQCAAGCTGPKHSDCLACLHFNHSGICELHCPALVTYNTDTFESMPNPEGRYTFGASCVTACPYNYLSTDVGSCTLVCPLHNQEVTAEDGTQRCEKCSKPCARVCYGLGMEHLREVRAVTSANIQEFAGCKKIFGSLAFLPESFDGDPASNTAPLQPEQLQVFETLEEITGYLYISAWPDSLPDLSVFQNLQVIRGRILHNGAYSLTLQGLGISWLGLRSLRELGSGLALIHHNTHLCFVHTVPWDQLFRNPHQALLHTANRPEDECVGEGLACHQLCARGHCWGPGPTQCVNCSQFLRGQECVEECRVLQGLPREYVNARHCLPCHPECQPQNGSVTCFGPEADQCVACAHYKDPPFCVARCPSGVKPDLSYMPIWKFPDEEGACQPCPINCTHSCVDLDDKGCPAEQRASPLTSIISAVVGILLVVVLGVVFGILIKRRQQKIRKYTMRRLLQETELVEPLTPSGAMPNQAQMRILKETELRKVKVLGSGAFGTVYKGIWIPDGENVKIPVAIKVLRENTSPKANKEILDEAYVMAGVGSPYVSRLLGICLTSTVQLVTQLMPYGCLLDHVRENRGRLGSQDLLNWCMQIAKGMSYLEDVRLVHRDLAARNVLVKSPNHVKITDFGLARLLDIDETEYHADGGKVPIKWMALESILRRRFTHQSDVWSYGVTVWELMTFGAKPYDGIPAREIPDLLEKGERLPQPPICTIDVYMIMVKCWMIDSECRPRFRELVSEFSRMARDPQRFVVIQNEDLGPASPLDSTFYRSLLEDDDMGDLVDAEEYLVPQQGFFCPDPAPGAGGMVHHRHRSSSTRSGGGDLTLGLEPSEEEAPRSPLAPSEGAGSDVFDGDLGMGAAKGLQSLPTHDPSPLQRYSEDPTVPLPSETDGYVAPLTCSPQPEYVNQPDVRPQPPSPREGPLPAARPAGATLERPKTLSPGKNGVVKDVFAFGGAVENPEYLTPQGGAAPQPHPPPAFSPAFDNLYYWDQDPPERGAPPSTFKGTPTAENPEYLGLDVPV

Row | SMILES | viability [1] | Her2 level [2] | viability [3] | viability [4] | viability [5] | differential viability (reversal) ([6]; H69AR cells + 2 uM doxorubicin) | viability [6, 9] | viability [6, 10] | inhibition [7] | inhibition [8]
1 | C=CCOc1nc2c(c(=O)n(C)c(=O)n2C)n1C | 96.5% | 100% (inactive) | 96.5% (inactive) | 90.9% (inactive) | 94.4% (inactive) | 12.4% (inactive) | 82% | 94.4% | -3.25% (inactive) | 1.33% (inactive)
2 | CCOc1ccc2cc(C#N)c(SCC(=O)N3CCCC3)nc2c1 | 71.5% | 112% (inactive) | 71.5% (inactive) | 85.3% (inactive) | 87.3% (inactive) | 11.5% (inactive) | 75.8% | 87.3% | 6.45% (inactive) | -3.64% (inactive)
3 | O=C(CSc1nnnn1Cc1ccccc1)Nc1ccc2c(c1)OCO2 | 114% | 108% (inactive) | 114% (inactive) | 90.3% (inactive) | 108% (inactive) | 18.2% (inactive) | 89.5% | 108% | -5.54% (inactive) | -3.17% (inactive)
4 | Nc1nnc(-c2cn(-c3ccccc3)nc2-c2ccccc2)o1 | 73% | 131% (inactive) | 73% (inactive) | 77.3% (inactive) | 91.2% (inactive) | 10.7% (inactive) | 80.5% | 91.2% | 2.47% (inactive) | -15.5% (inactive)
5 | COc1ccc(OC)c(S(=O)(=O)Nc2ccccc2C(=O)O)c1 | 109% | 100% (inactive) | 109% (inactive) | 98.3% (inactive) | 99% (inactive) | 11.8% (inactive) | 87.2% | 99% | -4.4% (inactive) | 0.16% (inactive)
6 | Cc1cc(Cl)cc2c1NC(=O)[C@]21[C@@H]2C(=O)N(Cc3ccccc3)C(=O)[C@@H]2[C@@H]2CCCN21 | 100% | 81% (inactive) | 100% (inactive) | 78% (inactive) | 78.1% (inactive) | -2.8% (inactive) | 80.9% | 78.1% | -3.77% (inactive) | 4.29% (inactive)
7 | CCSCCNC(=O)c1cc(-n2cnnc2)ccc1Cl | 138% | 106% (inactive) | 138% (inactive) | 108% (inactive) | 86.3% (inactive) | 0.415% (inactive) | 85.9% | 86.3% | -3.47% (inactive) | -1.48% (inactive)
8 | COc1cc(C(=O)Nc2ccc3c(c2)C(=O)N(CCC(=O)O)C3=O)cc(OC)c1OC | 97.5% | 83% (inactive) | 97.5% (inactive) | 98% (inactive) | 106% (inactive) | 5.66% (inactive) | 100% | 106% | -3.42% (inactive) | -2.86% (inactive)
9 | CC(C(=O)N1CCOCC1)N1c2cccc3cccc(c23)S1(=O)=O (stereo not given) | 101% | 91.5% (inactive) | 101% (inactive) | 100% (inactive) | 93.5% (inactive) | 0.905% (inactive) | 92.6% | 93.5% | -2.76% (inactive) | 5.57% (inactive)
10 | CCn1c(SCC(=O)c2ccc3c(c2)OCCO3)nnc1-c1ccco1 | 102% | 95% (inactive) | 102% (inactive) | 111% (inactive) | 98.6% (inactive) | 0.66% (inactive) | 97.9% | 98.6% | -4% (inactive) | -0.65% (inactive)
11 | C=CCn1c(SCC(=O)NCCCC)nc2scc(-c3ccco3)c2c1=O | 91.5% | 75.5% (inactive) | 91.5% (inactive) | 95.4% (inactive) | 88.8% (inactive) | 2.11% (inactive) | 86.7% | 88.8% | 0.13% (inactive) | -1.48% (inactive)
12 | CN(Cc1ccccc1)Cc1nc2c(c(=O)n(C)c(=O)n2C)n1Cc1ccc(Cl)cc1 | 67.5% | 102% (inactive) | 67.5% (inactive) | 84.1% (inactive) | 86% (inactive) | 1.76% (inactive) | 84.2% | 86% | -0.67% (inactive) | 7.05% (inactive)
13 | O=C(CSCCSCC(=O)c1ccco1)c1ccco1 | 83.5% | 96% (inactive) | 83.5% (inactive) | 77.3% (inactive) | 101% (inactive) | 11.3% (inactive) | 90% | 101% | 0.13% (inactive) | 8.85% (inactive)
14 | Cc1ccccc1NC(=O)C1CCN(c2cnccn2)CC1 | 98.5% | 103% (inactive) | 98.5% (inactive) | 89.2% (inactive) | 101% (inactive) | 8.59% (inactive) | 92.2% | 101% | -7.07% (inactive) | -5.48% (inactive)
15 | Cc1cc(C)n2nc3nc(N4CCCCC4)nc(-c4ccco4)c3c2n1 | 81.5% | 81% (inactive) | 81.5% (inactive) | 79.5% (inactive) | 80.2% (inactive) | -2.63% (inactive) | 82.8% | 80.2% | -4.53% (inactive) | -5.16% (inactive)
16 | CCC(C)NC(=O)C1CCCN(S(=O)(=O)c2ccc(-n3cnnn3)cc2)C1 (stereo not given) | 109% | 104% (inactive) | 109% (inactive) | 104% (inactive) | 103% (inactive) | 14.5% (inactive) | 88.6% | 103% | -2.97% (inactive) | -10% (inactive)
17 | CCc1ccc(C2CC(c3ccccc3)n3ncnc3N2)cc1 (stereo not given) | 80% | 86% (inactive) | 80% (inactive) | 83.1% (inactive) | 88.1% (inactive) | 3.85% (inactive) | 84.3% | 88.1% | 3.59% (inactive) | 0.67% (inactive)
18 | CCC(=O)N1CCN=C1SCc1ccc(Cl)cc1 | 90% | 93.5% (inactive) | 90% (inactive) | 77.3% (inactive) | 95.1% (inactive) | 10.8% (inactive) | 84.3% | 95.1% | 1.04% (inactive) | 31.5% (active)
19 | CCC1Oc2ccccc2N(CC(=O)Nc2ccc(OC)cc2OC)C1=O (stereo not given) | 90.5% | 95.5% (inactive) | 90.5% (inactive) | 106% (inactive) | 100% (inactive) | 15% (inactive) | 85.3% | 100% | -2.24% (inactive) | -1.09% (inactive)
20 | Cc1nnc(SCCn2c(N3CC(C)CC(C)C3)nc3c2c(=O)n(C)c(=O)n3C)s1 (stereo not given) | 106% | 99.5% (inactive) | 106% (inactive) | 93.8% (inactive) | 95.9% (inactive) | -2.37% (inactive) | 98.2% | 95.9% | 0.26% (inactive) | 24.7% (inactive)
21 | O=S(c1ccsc1)c1ccsc1 | 116% | 87% (inactive) | 116% (inactive) | 104% (inactive) | 88.7% (inactive) | -4.55% (inactive) | 93.2% | 88.7% | 1.6% (inactive) | 1.29% (inactive)
22 | NC(=O)COC(=O)CNC(=O)c1ccc(Cl)cc1 | 125% | 98% (inactive) | 125% (inactive) | 86.1% (inactive) | 101% (inactive) | 16.1% (inactive) | 84.7% | 101% | -2.4% (inactive) | -0.81% (inactive)
23 | COc1cc(C2=NOC(C(=O)NCc3ccc(F)cc3)C2)cc(OC)c1OC (stereo not given) | 84% | 74.5% (inactive) | 84% (inactive) | 39.9% (inactive) | 31.6% (active) | -52.3% (inactive) | 83.9% | 31.6% | -4.74% (inactive) | -1.43% (inactive)
24 | Cc1nc(SCC(=O)Nc2ccccc2C(F)(F)F)c2c(=O)n(C)c(=O)n(C)c2n1 | 87% | 85% (inactive) | 87% (inactive) | 80.3% (inactive) | 74% (inactive) | -2.32% (inactive) | 76.3% | 74% | -3.87% (inactive) | 3.61% (inactive)
25 | Cc1ccc(S(=O)(=O)n2nc(OC(=O)c3ccco3)cc2N)cc1 | 92.5% | 106% (inactive) | 92.5% (inactive) | 96.4% (inactive) | 88.8% (inactive) | 4.73% (inactive) | 84% | 88.8% | -6.32% (inactive) | -1.45% (inactive)
26 | Cc1cc(C(=O)OCCO)c(C#N)c(N)n1 | 92% | 90.5% (inactive) | 92% (inactive) | 95.9% (inactive) | 92.1% (inactive) | -5.51% (inactive) | 97.6% | 92.1% | -3.87% (inactive) | 1.94% (inactive)
27 | CCC1=C(C(=O)OC)C(c2cc(OC)ccc2OC)C(C#N)=C(N)O1 (stereo not given) | 99.5% | 87.5% (inactive) | 99.5% (inactive) | 71.9% (inactive) | 87.2% (inactive) | -0.035% (inactive) | 87.2% | 87.2% | -6.67% (inactive) | -0.98% (inactive)
28 | Cc1nc(SCCC(=O)O)c2ccccc2n1 | 98% | 108% (inactive) | 98% (inactive) | 88.4% (inactive) | 85.9% (inactive) | 1.88% (inactive) | 84% | 85.9% | -0.26% (inactive) | -0.5% (inactive)
